Measurements as given in ChEMBL document CHEMBL1155944 (J Med Chem, 2008).
The source made the active and inactive calls. No cut-off for these calls is given here.

What was measured:
Rattus norvegicus [1] = species: Rattus norvegicus; assay: Displacement of [3H]Muscimol from GABAA alpha-1-alpha-5 receptor in Sprague-Dawley rat brain cortex membrane at 100 uM
Outline: (§1)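 Well-washed membranes from adult male Sprague-Dawley rat cortex or cerebellum (50–200 μg protein). Incubated 60 min on ice in 50 mM Tris/citrate, pH 7.3, with 6 nM [3H]muscimol and test compound. […] Filtered and counted by scintillation. IC50 and pseudo-Hill coefficient obtained by nonlinear regression.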

[2] = biological target: Gamma-aminobutyric acid receptor subunit alpha-6 (Rattus norvegicus) (UniProt P30191); assay: Displacement of [3H]Muscimol from GABAAalpha6 receptor in Sprague-Dawley rat brain cerebellum membrane at 1 mM; format: tissue-based; outline: as §1
Rattus norvegicus [3] = species: Rattus norvegicus; assay: Displacement of [3H]Muscimol from GABAA alpha-1-alpha-5 receptor in Sprague-Dawley rat brain cortex membrane at 1 mM; outline: as §1
[4] = biological target: Gamma-aminobutyric acid receptor subunit alpha-6 (Rattus norvegicus) (UniProt P30191); assay: Displacement of [3H]Muscimol from GABAAalpha6 receptor in Sprague-Dawley rat brain cerebellum membrane at 100 uM; format: tissue-based; outline: as §1
Rattus norvegicus [5] = species: Rattus norvegicus; assay: (§2) Displacement of [3H]Muscimol from GABAA alpha-1-alpha-5 receptor in Sprague-Dawley rat brain cortex membrane; outline: as §1
[6] = as §2; outline: as §1
[7] = biological target: Gamma-aminobutyric acid receptor subunit alpha-6 (Rattus norvegicus) (UniProt P30191); assay: (§3) Displacement of [3H]Muscimol from GABAAalpha6 receptor in Sprague-Dawley rat brain cerebellum membrane; format: tissue-based; outline: as §1
[8] = biological target: Gamma-aminobutyric acid receptor subunit alpha-6 (Rattus norvegicus, UniProt P30191); assay: as §3; format: tissue-based; outline: as §1
Oocyte [9] = assay: Activity at rat GABAA alpha-1R66C-beta-2 receptor mutant expressed in Xenopus laevis oocytes assessed as inhibition of GABA-induced current at -60 mV by Two-Electrode voltage clamp method; format: cell-based
Oocyte [10] = assay: Activity at rat GABAA alpha-1T129C-beta-2 receptor mutant expressed in Xenopus laevis oocytes assessed as inhibition of GABA-induced current at -60 mV by Two-Electrode voltage clamp method; format: cell-based
[11] = biological target: Gamma-aminobutyric acid receptor subunit alpha-4 (Rattus norvegicus) (UniProt P28471); assay: Antagonist activity at recombinant rat GABAA alpha-4-beta-3-gamma-2 receptor expressed in HEK293 cells assessed as inhibition of GABA-induced current at 1 mM by whole-cell patch-clamp technique; format: functional, cell-based; design: scale not given: the % may be the effect or the level left
Outline: (§4)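 HEK293 cells transiently transfected by calcium phosphate with rat αi, β3, γ2S and EGFP cDNAs, recorded 2 days later. Whole-cell patch clamp in HEPES saline, pH 7.35. […] Response expressed relative to the GABA-alone current. Data from at least four cells.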

[12] = biological target: GABA A receptor alpha-5/beta-3/gamma-2 (Rattus norvegicus) (UniProt P18508+P19969+P63079); assay: Intrinsic activity at recombinant rat GABAA alpha-5-beta-3-gamma-2 receptor expressed in HEK293 cells assessed as induction of current at 1 mM by whole-cell patch-clamp technique relative to GABA; format: cell-based
Outline: (§5)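 Rat αiβ3γ2S receptors transiently expressed in HEK293 cells, with EGFP marking transfected cells, recorded 2 days after transfection. Whole-cell patch clamp in HEPES saline, pH 7.35. Drug applied alone at 1, 10, 100 and 1000 μM. […] Data from at least four cells.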

[13] = biological target: T1, GABA A receptor alpha-2/beta-2/gamma-2 (Rattus norvegicus) (UniProt P18508+P23576+P63138); assay: Intrinsic activity at recombinant rat GABAA alpha-2-beta-3-gamma-2 receptor expressed in HEK293 cells assessed as induction of current at 1 mM by whole-cell patch-clamp technique relative to GABA; format: cell-based; outline: as §5
[14] = biological target: Gamma-aminobutyric acid receptor subunit alpha-3 (Rattus norvegicus) (UniProt P20236); assay: Intrinsic activity at recombinant rat GABAA alpha-3-beta-3-gamma-2 receptor expressed in HEK293 cells assessed as induction of current at 1 mM by whole-cell patch-clamp technique relative to GABA; format: cell-based; outline: as §5
[15] = biological target: T1, GABA A receptor alpha-2/beta-2/gamma-2 (Rattus norvegicus); assay: Antagonist activity at recombinant rat GABAA alpha-2-beta-3-gamma-2 receptor expressed in HEK293 cells assessed as inhibition of GABA-induced current at 1 mM by whole-cell patch-clamp technique; format: functional, cell-based; design: scale not given: the % may be the effect or the level left; outline: as §4
[16] = biological target: Gamma-aminobutyric acid receptor subunit alpha-6 (Rattus norvegicus) (UniProt P30191); assay: Antagonist activity at recombinant rat GABAA alpha-6-beta-3-gamma-2 receptor expressed in HEK293 cells assessed as inhibition of GABA-induced current at 1 mM by whole-cell patch-clamp technique; format: functional, cell-based; design: scale not given: the % may be the effect or the level left; outline: as §4
[17] = biological target: Gamma-aminobutyric acid receptor subunit alpha-6 (Rattus norvegicus) (UniProt P30191); assay: Intrinsic activity at recombinant rat GABAA alpha-6-beta-3-gamma-2 receptor expressed in HEK293 cells assessed as induction of current at 1 mM by whole-cell patch-clamp technique relative to GABA; format: cell-based; outline: as §5
[18] = biological target: GABA-A receptor; alpha-1/beta-2/gamma-2 (Rattus norvegicus) (UniProt P18508+P62813+P63138); assay: Intrinsic activity at recombinant rat GABAA alpha-1-beta-3-gamma-2 receptor expressed in HEK293 cells assessed as induction of current at 1 mM by whole-cell patch-clamp technique relative to GABA; format: cell-based; outline: as §5
[19] = biological target: Gamma-aminobutyric acid receptor subunit alpha-4 (Rattus norvegicus) (UniProt P28471); assay: Intrinsic activity at recombinant rat GABAA alpha-4-beta-3-gamma-2 receptor expressed in HEK293 cells assessed as induction of current at 1 mM by whole-cell patch-clamp technique relative to GABA; format: cell-based; outline: as §5

Sequence of Gamma-aminobutyric acid receptor subunit alpha-6 (P30191 whole entry): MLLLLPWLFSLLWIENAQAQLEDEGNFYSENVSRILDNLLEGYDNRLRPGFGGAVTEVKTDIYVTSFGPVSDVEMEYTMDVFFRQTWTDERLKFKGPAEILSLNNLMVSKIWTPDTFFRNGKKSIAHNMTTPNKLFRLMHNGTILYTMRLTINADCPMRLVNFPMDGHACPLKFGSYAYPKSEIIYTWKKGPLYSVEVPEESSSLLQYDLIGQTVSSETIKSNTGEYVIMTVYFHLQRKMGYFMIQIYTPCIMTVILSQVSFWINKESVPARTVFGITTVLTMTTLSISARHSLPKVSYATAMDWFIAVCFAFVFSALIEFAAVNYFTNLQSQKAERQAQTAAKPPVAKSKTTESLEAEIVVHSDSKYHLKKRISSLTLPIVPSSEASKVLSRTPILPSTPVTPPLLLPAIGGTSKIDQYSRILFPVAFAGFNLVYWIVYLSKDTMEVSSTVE
Sequence of Gamma-aminobutyric acid receptor subunit alpha-6 (Rattus norvegicus) (P30191 whole entry): as above
Sequence of Gamma-aminobutyric acid receptor subunit alpha-4 (Rattus norvegicus) (P28471 whole entry): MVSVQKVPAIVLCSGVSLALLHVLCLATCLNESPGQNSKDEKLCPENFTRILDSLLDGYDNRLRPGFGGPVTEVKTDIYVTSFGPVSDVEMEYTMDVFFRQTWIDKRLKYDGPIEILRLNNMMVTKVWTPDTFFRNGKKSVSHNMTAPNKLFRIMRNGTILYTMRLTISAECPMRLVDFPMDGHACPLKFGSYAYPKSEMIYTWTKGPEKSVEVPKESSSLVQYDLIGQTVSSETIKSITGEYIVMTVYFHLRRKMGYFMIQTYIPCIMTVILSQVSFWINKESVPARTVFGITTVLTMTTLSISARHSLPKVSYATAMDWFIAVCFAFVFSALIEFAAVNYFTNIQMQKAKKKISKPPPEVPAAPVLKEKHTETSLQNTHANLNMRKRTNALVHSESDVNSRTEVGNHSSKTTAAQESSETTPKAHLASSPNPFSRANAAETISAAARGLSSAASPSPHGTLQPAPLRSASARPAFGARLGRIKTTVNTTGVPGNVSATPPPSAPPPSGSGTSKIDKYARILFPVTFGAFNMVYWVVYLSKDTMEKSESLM
Sequence of Gamma-aminobutyric acid receptor subunit alpha-3 (Rattus norvegicus) (P20236 whole entry): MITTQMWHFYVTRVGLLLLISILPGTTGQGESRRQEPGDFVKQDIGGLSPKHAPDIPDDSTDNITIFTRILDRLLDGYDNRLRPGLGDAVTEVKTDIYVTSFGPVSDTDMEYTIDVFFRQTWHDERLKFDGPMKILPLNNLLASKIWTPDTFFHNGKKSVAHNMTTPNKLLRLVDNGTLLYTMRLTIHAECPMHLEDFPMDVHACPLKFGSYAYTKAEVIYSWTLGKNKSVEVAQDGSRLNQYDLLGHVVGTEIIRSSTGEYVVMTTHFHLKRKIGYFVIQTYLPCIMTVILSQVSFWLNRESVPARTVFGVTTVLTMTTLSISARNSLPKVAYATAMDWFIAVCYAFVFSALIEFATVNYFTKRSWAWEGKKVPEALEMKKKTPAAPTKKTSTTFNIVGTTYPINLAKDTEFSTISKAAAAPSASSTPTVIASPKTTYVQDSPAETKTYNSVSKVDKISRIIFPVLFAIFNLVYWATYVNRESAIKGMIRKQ

Row | SMILES | inhibition (Rattus norvegicus [1]) [%] | inhibition [2] [%] | inhibition (Rattus norvegicus [3]) [%] | inhibition [4] [%] | other results
1 | S=c1[nH]nc(C2CCCCC2)o1 | 10 | -3 | 18 | 0 | –
2 | CN(C)Cc1nnc(S)o1 | 22 | 37 | 47 | 3 | –
3 | Oc1nnc(C2CCNCC2)n1Cc1ccccc1 | 18 | 52 | 56 | 14 | –
4 | Sc1nnc(C2CCN(Cc3ccccc3)CC2)o1 | 3 | 30 | 33 | 6 | –
5 | Sc1nnc(C2CCCNC2)o1 (stereo not given) | 12 | 42 | 51 | 15 | –
6 | NCc1nnc(S)o1 | 58 | 95 | 99 | 61 | logIC50 (Rattus norvegicus [5]): 1.76; IC50 [6]: 57 µM; logIC50 [7]: 1.69; IC50 [8]: 49 µM
7 | Cc1nnc(O)o1 | 7 | 4 | 26 | 3 | –
8 | Oc1nnc(C2CCCNC2)o1 (stereo not given) | 1 | 10 | 24 | 9 | –
9 | CN1CCC(c2nnc(O)o2)CC1 | 4 | 26 | 27 | 6 | –
10 | Sc1nnc([C@@H]2CCCN2)o1 | 21 | 31 | 36 | -2 | –
11 | C[C@@H](N)c1nnc(O)o1 | 26 | 34 | 16 | 13 | –
12 | CS(=O)(=S)OCCNC(=O)CCCC[C@@H]1SC[C@@H]2NC(=O)N[C@@H]21 (stereo not given in full) | – | – | – | – | inhibition (Oocyte [9]): 75%; inhibition (Oocyte [10]): 60%
13 | Sc1nnc(C2CCNCC2)n1Cc1ccccc1 | -6 | – | – | 13 | –
14 | Oc1nnc(C2CCCCC2)o1 | 18 | 1 | -2 | – | –
15 | NCCc1nnc(O)o1 | 85 | 98 | 100 | 89 | logIC50 (Rattus norvegicus [5]): 0.971; IC50 [6]: 9.4 µM; logIC50 [7]: 0.868; IC50 [8]: 7.4 µM
16 | NCc1nnc(O)n1Cc1ccccc1 | 4 | 2 | 11 | 1 | –
17 | Oc1nnc(C2CCNCC2)o1 | 38 | 77 | 79 | 38 | Activity [11]: 52%; Activity [12]: 34%; Activity [13]: 17%; logIC50 (Rattus norvegicus [5]): 2.26; IC50 [6]: 183 µM; logIC50 [7]: 2.09; IC50 [8]: 123 µM; Activity [14]: 18%; Activity [15]: 42%; Activity [16]: 41%
18 | Oc1nnc([C@@H]2CCCN2)o1 | 5 | 13 | 10 | 8 | –
19 | Cc1nnc(S)o1 | 20 | -3 | 10 | -4 | –
20 | Cc1nnc(C2CCNCC2)o1 | 48 | 91 | 87 | 56 | Activity [17]: 29%; Activity [12]: < 10%; Activity [13]: < 10%; logIC50 (Rattus norvegicus [5]): 2.04; IC50 [6]: 109 µM; logIC50 [7]: 1.88; IC50 [8]: 76 µM; Activity [14]: < 10%; Activity [18]: < 10%; Activity [19]: < 10%
21 | c1ccc(CN2CCC(c3nnco3)CC2)cc1 | -5 | -5 | 1 | 1 | –
22 | NCc1nnc(S)n1Cc1ccccc1 | – | – | – | – | Activity (Rattus norvegicus [1]): inactive; Activity [2]: inactive; Activity (Rattus norvegicus [3]): inactive; Activity [4]: inactive
23 | CNCc1nnc(O)o1 | 14 | 64 | 58 | 22 | –
24 | Oc1nnc(C2CCN(Cc3ccccc3)CC2)o1 | 12 | 30 | 50 | 7 | –
25 | CN(C)Cc1nnc(O)o1 | 3 | 26 | 27 | 5 | –
26 | NCCc1nnc(S)o1 | 9 | 67 | 61 | 23 | –
27 | CN1CCC(c2nnc(S)o2)CC1 | 6 | 27 | 48 | 8 | –
28 | CNCc1nnc(S)o1 | 17 | 16 | 24 | 9 | –
